species on record: Mus musculus; assay: Uptake Ratio of Tumor/blood (each in % ID/g) in B16/F1 Murine Melanoma-Bearing C57 Mice at 4 h; format: functional, organism-based; details: not given
Procedure, shortened: (§1)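 C57 BL/6 female mice (7–8 weeks) carried B16/F1 tumours from 1×10^6 cells given s.c. in the right flank; tumours were ~500 mg at 9–10 days. Each mouse received […] of HPLC-purified, neutralized 111In-DOTA peptide via the tail vein. Mice were killed at 0.5, 2, 4 or 24 h pi. Tissues were weighed and γ-counted, expressed as % ID/g; ratios were tumor/tissue % ID/g.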

| Substance | Uptake ratio |
| --- | --- |
| DOTA-ReCCEHdFRWCKPVD-OH | 199 |

species on record: Mus musculus; assay: Uptake Ratio of Tumor/muscle (each in % ID/g) in B16/F1 Murine Melanoma-Bearing C57 Mice at 4 h; format: functional, organism-based; details: Muscle tissue
Procedure, shortened: (§2)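 Female C57 BL/6 mice, 7–8 weeks old, carried subcutaneous right-flank B16/F1 tumors from 1×10^6 cells and were used 9–10 days later at ~500 mg tumor weight. Each received […] of HPLC-purified, pH-neutralized ¹¹¹In-DOTA peptide by tail vein. Tumor and organs were excised at the stated time, weighed and γ-counted. Each tissue was taken as % ID/g, and tumor/normal-tissue ratios were formed from these values.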

| Substance | Uptake ratio |
| --- | --- |
| DOTA-ReCCEHdFRWCKPVD-OH | 156 |

species on record: Mus musculus; assay: Uptake Ratio of Tumor/liver (each in % ID/g) in B16/F1 Murine Melanoma-Bearing C57 Mice at 4 h; format: functional, organism-based; details: not given; procedure, shortened: as §1

| Substance | Uptake ratio |
| --- | --- |
| DOTA-ReCCEHdFRWCKPVD-OH | 46.8 |

species on record: Mus musculus; assay: Uptake Ratio of Tumor/lungs (each in % ID/g) in B16/F1 Murine Melanoma-Bearing C57 Mice at 24 h; format: functional, organism-based; details: not given; procedure, shortened: as §2

| Substance | Uptake ratio |
| --- | --- |
| DOTA-ReCCEHdFRWCKPVD-OH | 105 |

species on record: Mus musculus; assay: Radioactivity uptake in the pancreas was expressed as a percentage of the injected radioactive dose per gram of tissue (% ID/g) in B16/F1 Murine Melanoma-Bearing C57 Mice at 2 h; format: functional, organism-based; details: not given; procedure, shortened: as §1

| Substance | ID/g [%] |
| --- | --- |
| DOTA-ReCCEHdFRWCKPVD-OH | 0.029 |

species on record: Mus musculus; assay: Radioactivity uptake in the blood was expressed as a percentage of the injected radioactive dose per gram of tissue (% ID/g) in B16/F1 Murine Melanoma-Bearing C57 Mice at 0.5 h; format: functional, organism-based; details: not given; procedure, shortened: as §1

| Substance | ID/g [%] |
| --- | --- |
| DOTA-ReCCEHdFRWCKPVD-OH | 1.33 |

species on record: Mus musculus; assay: Uptake Ratio of Tumor/blood (each in % ID/g) in B16/F1 Murine Melanoma-Bearing C57 Mice at 0.5 h; format: functional, organism-based; details: not given; procedure, shortened: as §1

| Substance | Uptake ratio |
| --- | --- |
| DOTA-ReCCEHdFRWCKPVD-OH | 6.8 |

species on record: Mus musculus; assay: Radioactivity uptake in the liver was expressed as a percentage of the injected radioactive dose per gram of tissue (% ID/g) in B16/F1 Murine Melanoma-Bearing C57 Mice at 24 h; format: functional, organism-based; details: not given; procedure, shortened: as §1

| Substance | ID/g [%] |
| --- | --- |
| DOTA-ReCCEHdFRWCKPVD-OH | 0.19 |

species on record: Mus musculus; assay: Uptake Ratio of Tumor/blood (each in % ID/g) in B16/F1 Murine Melanoma-Bearing C57 Mice at 24 h; format: functional, organism-based; details: not given; procedure, shortened: as §1

| Substance | Uptake ratio |
| --- | --- |
| DOTA-ReCCEHdFRWCKPVD-OH | 65.5 |

species on record: Mus musculus; assay: Uptake Ratio of Tumor/lungs (each in % ID/g) in B16/F1 Murine Melanoma-Bearing C57 Mice at 4 h; format: functional, organism-based; details: not given; procedure, shortened: as §2

| Substance | Uptake ratio |
| --- | --- |
| DOTA-ReCCEHdFRWCKPVD-OH | 104 |

species on record: Mus musculus; assay: Radioactivity uptake in the liver was expressed as a percentage of the injected radioactive dose per gram of tissue (% ID/g) in B16/F1 Murine Melanoma-Bearing C57 Mice at 0.5 h; format: functional, organism-based; details: not given; procedure, shortened: as §1

| Substance | ID/g [%] |
| --- | --- |
| DOTA-ReCCEHdFRWCKPVD-OH | 0.43 |

species on record: Mus musculus; assay: Uptake Ratio of Tumor/kidneys (each in % ID/g) in B16/F1 Murine Melanoma-Bearing C57 Mice at 0.5 h; format: functional, organism-based; details: Kidney; procedure, shortened: as §1

| Substance | Uptake ratio |
| --- | --- |
| DOTA-ReCCEHdFRWCKPVD-OH | 0.78 |

species on record: Mus musculus; assay: Radioactivity uptake in the kidneys was expressed as a percentage of the injected radioactive dose per gram of tissue (% ID/g) in B16/F1 Murine Melanoma-Bearing C57 Mice at 0.5 h; format: functional, organism-based; details: Kidney; procedure, shortened: as §1

| Substance | ID/g [%] |
| --- | --- |
| DOTA-ReCCEHdFRWCKPVD-OH | 11.5 |

species on record: Mus musculus; assay: Radioactivity uptake in the liver was expressed as a percentage of the injected radioactive dose per gram of tissue (% ID/g) in B16/F1 Murine Melanoma-Bearing C57 Mice at 4 h; format: functional, organism-based; details: not given; procedure, shortened: as §1

| Substance | ID/g [%] |
| --- | --- |
| DOTA-ReCCEHdFRWCKPVD-OH | 0.16 |

species on record: Mus musculus; assay: Uptake Ratio of Tumor/kidneys (each in % ID/g) in B16/F1 Murine Melanoma-Bearing C57 Mice at 24 h; format: functional, organism-based; details: Kidney; procedure, shortened: as §1

| Substance | Uptake ratio |
| --- | --- |
| DOTA-ReCCEHdFRWCKPVD-OH | 0.4 |

species on record: Mus musculus; assay: Radioactivity uptake in the heart was expressed as a percentage of the injected radioactive dose per gram of tissue (% ID/g) in B16/F1 Murine Melanoma-Bearing C57 Mice at 4 h; format: functional, organism-based; details: not given; procedure, shortened: as §1

| Substance | ID/g [%] |
| --- | --- |
| DOTA-ReCCEHdFRWCKPVD-OH | 0.054 |

species on record: Mus musculus; assay: Uptake Ratio of Tumor/kidneys (each in % ID/g) in B16/F1 Murine Melanoma-Bearing C57 Mice at 4 h; format: functional, organism-based; details: Kidney; procedure, shortened: as §1

| Substance | Uptake ratio |
| --- | --- |
| DOTA-ReCCEHdFRWCKPVD-OH | 0.91 |

species on record: Mus musculus; assay: Radioactivity uptake in the lungs was expressed as a percentage of the injected radioactive dose per gram of tissue (% ID/g) in B16/F1 Murine Melanoma-Bearing C57 Mice at 2 h; format: functional, organism-based; details: Lung; procedure, shortened: as §1

| Substance | ID/g [%] |
| --- | --- |
| DOTA-ReCCEHdFRWCKPVD-OH | 0.16 |

species on record: Mus musculus; assay: Uptake Ratio of Tumor/muscle (each in % ID/g) in B16/F1 Murine Melanoma-Bearing C57 Mice at 24 h; format: functional, organism-based; details: Muscle tissue; procedure, shortened: as §2

| Substance | Uptake ratio |
| --- | --- |
| DOTA-ReCCEHdFRWCKPVD-OH | 27.3 |

species on record: Mus musculus; assay: Uptake Ratio of Tumor/kidneys (each in % ID/g) in B16/F1 Murine Melanoma-Bearing C57 Mice at 2 h; format: functional, organism-based; details: Kidney; procedure, shortened: as §1

| Substance | Uptake ratio |
| --- | --- |
| DOTA-ReCCEHdFRWCKPVD-OH | 1.1 |

species on record: Mus musculus; assay: Radioactivity uptake in the blood was expressed as a percentage of the injected radioactive dose per gram of tissue (% ID/g) in B16/F1 Murine Melanoma-Bearing C57 Mice at 2 h; format: functional, organism-based; details: not given; procedure, shortened: as §1

| Substance | ID/g [%] |
| --- | --- |
| DOTA-ReCCEHdFRWCKPVD-OH | 0.05 |

species on record: Mus musculus; assay: Radioactivity uptake in the heart was expressed as a percentage of the injected radioactive dose per gram of tissue (% ID/g) in B16/F1 Murine Melanoma-Bearing C57 Mice at 0.5 h; format: functional, organism-based; details: not given; procedure, shortened: as §1

| Substance | ID/g [%] |
| --- | --- |
| DOTA-ReCCEHdFRWCKPVD-OH | 0.44 |

species on record: Mus musculus; assay: Uptake Ratio of Tumor/liver (each in % ID/g) in B16/F1 Murine Melanoma-Bearing C57 Mice at 0.5 h; format: functional, organism-based; details: not given; procedure, shortened: as §1

| Substance | Uptake ratio |
| --- | --- |
| DOTA-ReCCEHdFRWCKPVD-OH | 20.7 |

species on record: Mus musculus; assay: Uptake Ratio of Tumor/blood (each in % ID/g) in B16/F1 Murine Melanoma-Bearing C57 Mice at 2 h; format: functional, organism-based; details: not given; procedure, shortened: as §1

| Substance | Uptake ratio |
| --- | --- |
| DOTA-ReCCEHdFRWCKPVD-OH | 224 |

species on record: Mus musculus; assay: Radioactivity uptake in the spleen was expressed as a percentage of the injected radioactive dose per gram of tissue (% ID/g) in B16/F1 Murine Melanoma-Bearing C57 Mice at 0.5 h; format: functional, organism-based; details: not given; procedure, shortened: as §1

| Substance | ID/g [%] |
| --- | --- |
| DOTA-ReCCEHdFRWCKPVD-OH | 0.29 |

species on record: Mus musculus; assay: Uptake Ratio of Tumor/liver (each in % ID/g) in B16/F1 Murine Melanoma-Bearing C57 Mice at 24 h; format: functional, organism-based; details: not given; procedure, shortened: as §1

| Substance | Uptake ratio |
| --- | --- |
| DOTA-ReCCEHdFRWCKPVD-OH | 12.9 |

species on record: Mus musculus; assay: Radioactivity uptake in the muscle was expressed as a percentage of the injected radioactive dose per gram of tissue (% ID/g) in B16/F1 Murine Melanoma-Bearing C57 Mice at 4 h; format: functional, organism-based; details: not given; procedure, shortened: as §1

| Substance | ID/g [%] |
| --- | --- |
| DOTA-ReCCEHdFRWCKPVD-OH | 0.047 |

species on record: Mus musculus; assay: Uptake Ratio of Tumor/muscle (each in % ID/g) in B16/F1 Murine Melanoma-Bearing C57 Mice at 0.5 h; format: functional, organism-based; details: Muscle tissue; procedure, shortened: as §2

| Substance | Uptake ratio |
| --- | --- |
| DOTA-ReCCEHdFRWCKPVD-OH | 38.2 |

species on record: Mus musculus; assay: Radioactivity uptake in the pancreas was expressed as a percentage of the injected radioactive dose per gram of tissue (% ID/g) in B16/F1 Murine Melanoma-Bearing C57 Mice at 0.5 h; format: functional, organism-based; details: not given; procedure, shortened: as §1

| Substance | ID/g [%] |
| --- | --- |
| DOTA-ReCCEHdFRWCKPVD-OH | 0.27 |

species on record: Mus musculus; assay: Radioactivity uptake in the muscle was expressed as a percentage of the injected radioactive dose per gram of tissue (% ID/g) in B16/F1 Murine Melanoma-Bearing C57 Mice at 2 h; format: functional, organism-based; details: not given; procedure, shortened: as §1

| Substance | ID/g [%] |
| --- | --- |
| DOTA-ReCCEHdFRWCKPVD-OH | 0.13 |

species on record: Mus musculus; assay: Radioactivity uptake in the lungs was expressed as a percentage of the injected radioactive dose per gram of tissue (% ID/g) in B16/F1 Murine Melanoma-Bearing C57 Mice at 0.5 h; format: functional, organism-based; details: Lung; procedure, shortened: as §1

| Substance | ID/g [%] |
| --- | --- |
| DOTA-ReCCEHdFRWCKPVD-OH | 1.16 |

species on record: Mus musculus; assay: Radioactivity uptake in the heart was expressed as a percentage of the injected radioactive dose per gram of tissue (% ID/g) in B16/F1 Murine Melanoma-Bearing C57 Mice at 24 h; format: functional, organism-based; details: not given; procedure, shortened: as §1

| Substance | ID/g [%] |
| --- | --- |
| DOTA-ReCCEHdFRWCKPVD-OH | 0.017 |

species on record: Mus musculus; assay: Radioactivity uptake in the muscle was expressed as a percentage of the injected radioactive dose per gram of tissue (% ID/g) in B16/F1 Murine Melanoma-Bearing C57 Mice at 24 h; format: functional, organism-based; details: not given; procedure, shortened: as §1

| Substance | ID/g [%] |
| --- | --- |
| DOTA-ReCCEHdFRWCKPVD-OH | 0.082 |

species on record: Mus musculus; assay: Radioactivity uptake in the lungs was expressed as a percentage of the injected radioactive dose per gram of tissue (% ID/g) in B16/F1 Murine Melanoma-Bearing C57 Mice at 24 h; format: functional, organism-based; details: Lung; procedure, shortened: as §1

| Substance | ID/g [%] |
| --- | --- |
| DOTA-ReCCEHdFRWCKPVD-OH | 0.035 |

— ChEMBL document CHEMBL1135742, “Modification of the structure of a metallopeptide: synthesis and biological evaluation of (111)In-labeled DOTA-conjugated rhenium-cyclized alpha-MSH analogues” (J Med Chem, 2002)
